For test [1], the system named is Lipid bilayer. The experiment in a line: Binding affinity to dipalmitoyl phosphatidyl choline lipid bilayer assessed as decrease in pre-transition temperature by DSC technique.
In test [2] the test system is Lipid bilayer. The experiment in a line: Binding affinity to dipalmitoyl phosphatidyl choline lipid bilayer assessed as decrease in pre-transition temperature at compound to lipid molar ratio of 1:5 by DSC technique. The procedure, abridged:
(§1)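 DPPC bilayers carried additive at additive:lipid molar ratios of 0:100, 1:5, 1:2 or 1:1. Samples were degassed under vacuum and scanned by DSC from 20 to 60 °C at 10 °C/h. The pre-transition and main transition (Tm) temperatures were read from the thermograms and compared with the additive-free lipid.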
In general terms: In DSC, transitions show as peaks or steps in heat flow.

Test [3] has as its system Lipid bilayer. As to the kind of experiment: Binding affinity to dipalmitoyl phosphatidyl choline lipid bilayer assessed as decrease in pre-transition temperature at compound to lipid molar ratio of 1:1 by DSC technique. In short, it runs like this:
as §1

Test [4] in a line: (§2) Antifertility activity against goat epididymis sperm cells assessed as loss of sperm motility at 1.25 mM by Sander-Cramer test. Type of test: functional, Capra hircus. In short, it runs like this: (§3)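 Sperm came from the cauda epididymis of goats. Tissue pieces were allowed to settle out, and the cells were washed, pelleted and resuspended in buffer. Cells were diluted in Dulbecco buffer (control) or in 1.25 mM drug solution. Motility was scored by the Sander-Cramer method, examining at least six microscope fields per slide at 1 h and 2 h of incubation.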

Test [5] concerns Sperm. The description is as §2. The format is functional. To be noted: Capra hircus. The procedure, abridged:
as §3

For test [6], the system named is Lipid bilayer. As to the kind of experiment: Binding affinity to dipalmitoyl phosphatidyl choline lipid bilayer assessed as decrease in main transition temperature at compound to lipid molar ratio of 1:1 by DSC technique. The procedure, abridged: as §1
Test [7] deals with Lipid bilayer. The experiment in a line: Binding affinity to dipalmitoyl phosphatidyl choline lipid bilayer assessed as decrease in main transition temperature by DSC technique.
The subject of test [8] is Lipid bilayer. As to the kind of experiment: Binding affinity to dipalmitoyl phosphatidyl choline lipid bilayer assessed as decrease in main transition temperature at compound to lipid molar ratio of 1:5 by DSC technique. The procedure, abridged:
as §1

Test [9] deals with Sperm. As to the kind of experiment: Antifertility activity against goat epididymis sperm cells assessed as inhibition of sperm motility at 1.25 mM after 1 hr by Sander-Cramer test. The format is functional. The conditions noted are these: Capra hircus. In short, it runs like this: as §3

Activity calls are given as the source filed them. No cut-off for these calls is given here.

Take `CCOC(=O)C1=C(C)NC(C)=C(C(=O)OCC)C1c1ccccc1`: the result in the test on Lipid bilayer [1], in the test on Lipid bilayer [2] and in the test on Lipid bilayer [3] was Active. The Activity in [4] was 25%.

Turning to `O=C(O)c1cc(/N=N/c2ccc(S(=O)(=O)Nc3ccccn3)cc2)ccc1O`, the result in the test on Lipid bilayer [1], in the test with Lipid bilayer [2] and in the test with Lipid bilayer [3] was Active.

Take `CCOC(=O)C1=C(C)NC(C)=C(C(=O)OCC)C1c1ccccc1O`: the result in the test on Lipid bilayer [1], in the test with Lipid bilayer [2] and with Lipid bilayer [3] was Active. For the same molecule, the inhibition result in the test with Sperm [5] was “Active”.

Turning to `CCOC(=O)C1=C(C)NC(C)=C(C(=O)OCC)C1c1ccc(Cl)cc1`, the outcome in the test on Lipid bilayer [1], with Lipid bilayer [2] and in the test on Lipid bilayer [3] was Active. Besides, in test [4], the Activity was 25%.

Regarding `CCOC(=O)C1=C(C)NC(C)=C(C(=O)OCC)C1c1ccc(O)cc1`, the Tm in the test on Lipid bilayer [6], in the test with Lipid bilayer [7] and in the test with Lipid bilayer [8] was 4.25 °C each time. Moreover, the result in the test with Lipid bilayer [1], in the test on Lipid bilayer [2] and with Lipid bilayer [3] was Active. Further, the inhibition entry in the test on Sperm [9] was “Active”.

With `COC(=O)C1=C(C)NC(C)=C(C(=O)OC)C1c1ccccc1[N+](=O)[O-]`, the result in the test with Lipid bilayer [1], with Lipid bilayer [2] and in the test with Lipid bilayer [3] was Active.
